# Results from different studies.
# Lines come from different studies, so protocols differ.
SMILES,organism,assay,test system,conditions,endpoint,value
CC1(C)CC[C@]2(NC(=O)NCCN3CCCC3)CC[C@]3(C)C(=CC[C@@H]4[C@@]5(C)CC[C@@H]6OC(C)(C)OC[C@@]6(C)[C@@H]5CC[C@]43C)[C@@H]2C1,Leishmania mexicana,"parasite growth, resazurin",,"50 µM, amastigote",inhibition,99.1%
O=C(Nc1ccccc1-c1ccc(F)c(F)c1)c1nccnc1C(F)(F)F,Verticillium,microbial growth,,,EC50,11 µg/mL
CC1(C)CC[C@]2(C(=O)O)CC[C@]3(C)C(=CC[C@@H]4[C@@]5(C)CC[C@H](O[C@@H]6OC[C@H](O)[C@H](O)[C@H]6O)[C@@](C)(CO)[C@@H]5CC[C@]43C)[C@@H]2C1,Leishmania mexicana,"parasite growth, resazurin",,"50 µM, amastigote",inhibition,96.9%
Cc1ccc(-c2nc3ccccc3s2)cc1NC(=O)c1cc([N+](=O)[O-])c(NCCN)cc1Cl,Leishmania mexicana,parasite growth,J774.A1,"intracellular, amastigote",EC50,250 nM
CC1(C)CC[C@]2(NC(=O)N3CCC[C@H]3CN3CCCC3)CC[C@]3(C)C(=CC[C@@H]4[C@@]5(C)CC[C@@H]6OC(C)(C)OC[C@@]6(C)[C@@H]5CC[C@]43C)[C@@H]2C1,Leishmania mexicana,"parasite growth, resazurin",,"50 µM, amastigote",inhibition,97.6%
O=C(Nc1cncc(-c2nc3ccccc3o2)c1)c1cc([N+](=O)[O-])c(N2CCNCC2)cc1Cl,Leishmania mexicana,parasite growth,J774.A1,"intracellular, amastigote",EC50,750 nM
O=C1NC(=S)N/C1=C\c1c2ccccc2c(-c2ccc(N(c3ccccc3)c3ccccc3)cc2)c2ccccc12,Staphylococcus epidermidis,"microbial growth, broth dilution",ATCC12228,,MIC,> 1000 µg/mL
Cc1ccc(-c2nc3ccccc3s2)cc1NC(=O)c1cc([N+](=O)[O-])c(N2CCCCC2)cc1Cl,Leishmania mexicana,parasite growth,J774.A1,"intracellular, amastigote",EC50,> 10000 nM
O=C(O)CN1C(=O)/C(=C/c2ccc(-c3ccc(N(c4ccccc4)c4ccccc4)cc3)cc2)NC1=S,Staphylococcus epidermidis,"microbial killing, broth dilution",ATCC12228,,MBC,3.9 µg/mL
